T1: hCBS (human cystathionine β-synthase) (Homo sapiens, UniProt P35520)
T1 sequence (P35520 1-551): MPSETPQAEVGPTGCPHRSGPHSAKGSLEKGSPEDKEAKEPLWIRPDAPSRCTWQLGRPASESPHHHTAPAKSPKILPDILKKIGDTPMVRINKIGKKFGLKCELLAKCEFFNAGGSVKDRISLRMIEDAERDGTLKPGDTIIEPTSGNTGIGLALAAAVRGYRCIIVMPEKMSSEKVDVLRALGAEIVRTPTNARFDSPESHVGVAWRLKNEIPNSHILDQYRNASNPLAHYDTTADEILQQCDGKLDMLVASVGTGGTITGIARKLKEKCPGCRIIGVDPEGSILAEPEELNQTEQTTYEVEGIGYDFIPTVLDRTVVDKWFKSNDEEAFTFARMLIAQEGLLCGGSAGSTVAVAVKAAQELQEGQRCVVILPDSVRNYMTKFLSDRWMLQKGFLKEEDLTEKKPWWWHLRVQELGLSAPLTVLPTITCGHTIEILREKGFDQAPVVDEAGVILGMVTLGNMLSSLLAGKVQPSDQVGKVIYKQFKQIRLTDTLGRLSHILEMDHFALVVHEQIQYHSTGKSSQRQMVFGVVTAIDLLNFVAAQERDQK

T2: Human cystathionine beta-synthase (human), P35520
T2 chain: T1 sequence (P35520 1-551)

B1: Human cystathionine beta-synthase, P35520 1-551 (enzyme)
chain: T1 sequence (P35520 1-551)

Legend:
[1] = biological target: T1, hCBS (human cystathionine β-synthase); assay: radioisotope CBS activity assay with L-[U-14C]serine; type: biochemical
[2] = biological target: T1, hCBS (human cystathionine β-synthase); assay: isothermal titration calorimetry, two independent types of sites model; type: binding
Procedure, shortened: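 Purified human CBS in 20 mM Hepes pH 7.4 titrated with SAM by ITC. Without salt: 8 μM tetramer, 50 injections of 0.7 mM SAM spaced 150 s. With 200 mM NaCl: 20 μM tetramer, 19 injections of 1.06 mM SAM spaced 250 s. Isotherms fitted to a two independent types of sites model; salt titrations repeated in four independent experiments.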

[3] = biological target: T2, Human cystathionine beta-synthase …; assay: dynamic light scattering; settings: remark: other sources report otherwise

Molecule	EC50 [1]	Kd [2]	stoichiometry N [3]
C[S+](CC[C@H](N)C(=O)O)C[C@H]1O[C@@H](n2cnc3c(N)ncnc32)[C@H](O)[C@@H]1O (stereo partly drawn) [SAM]	3700 ± 200 nM	13 nM	
B1			4

Reference: article PMC4112162 (Biochimica et biophysica acta, 2014)
